pEC50, pKi: −log10 of the molar value.
Legend:
[1] = species: Rattus norvegicus; assay: The effective concentration using [35S]GTP-gamma-S binding assay in rat membranes; type: functional
[2] = species: Rattus norvegicus; assay: Maximum concentration based on [35S]GTP-gamma-S binding assay in rat membranes; type: functional
[3] = Selectivity measured as CB2/CB1
[4] = molecular target: T1, Cannabinoid receptor 1 (Rattus norvegicus, UniProt P20272); assay: Binding affinity in a competition assay by displacement of [3H]CP-55940 from Cannabinoid receptor 1 in rat whole brain membrane preparation; type: cell membranes
[5] = molecular target: T1, Cannabinoid receptor 1; assay: Binding affinity in a competition assay by displacement of [3H]- SR-141716 from Cannabinoid receptor 1 in rat whole brain membrane preparation; type: cell membranes
[6] = molecular target: Cannabinoid receptor 2 (Homo sapiens, UniProt P34972); assay: Binding affinity at cannabinoid receptor 2 in a competition assay with [3H]CP-55940 as radioligand
[7] = molecular target: T2, Cannabinoid receptor (Mus musculus) (UniProt P47746+P47936); assay: Dissociation Constant in Mouse isolated vas deferens at 316 nM of compound using cannabinoid receptor agonist WIN-55 212-2; type: functional, tissue-based
In short: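 Vasa deferentia from MF1 mice (26–44 g) were electrically stimulated in an organ bath until twitches were stable. Percent twitch inhibition was measured. KB came from a single concentration ratio via (x−1)=B/KB, with ratios from (2+2) parallel line assays. Results are means with 95% confidence limits.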

[8] = molecular target: T2, Cannabinoid receptor (Mus musculus); assay: Dissociation Constant in Mouse isolated vas deferens at 316 nM of compound using cannabinoid receptor agonist WIN-55 212-2 (95% confidence limits); type: functional, tissue-based
In short: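 Vasa deferentia from albino MF1 mice (26–44 g) in organ bath, electrically stimulated until twitch amplitude stable. Antagonist (DMSO vehicle) added 30 min before cumulative agonist additions at 5 min intervals, stimulating final 2 min of each. Inhibition relative to pre-agonist twitch; KB from single concentration ratio, (x − 1) = B/KB, via (2 + 2) parallel line assay; 95% confidence limits; n = 5 or 6.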

[9] = molecular target: T2, Cannabinoid receptor (Mus musculus); assay: Dissociation Constant in Mouse isolated vas deferens at 31.6 nM of compound using cannabinoid receptor agonist WIN-55 212-2

T1 sequence (P20272 whole entry): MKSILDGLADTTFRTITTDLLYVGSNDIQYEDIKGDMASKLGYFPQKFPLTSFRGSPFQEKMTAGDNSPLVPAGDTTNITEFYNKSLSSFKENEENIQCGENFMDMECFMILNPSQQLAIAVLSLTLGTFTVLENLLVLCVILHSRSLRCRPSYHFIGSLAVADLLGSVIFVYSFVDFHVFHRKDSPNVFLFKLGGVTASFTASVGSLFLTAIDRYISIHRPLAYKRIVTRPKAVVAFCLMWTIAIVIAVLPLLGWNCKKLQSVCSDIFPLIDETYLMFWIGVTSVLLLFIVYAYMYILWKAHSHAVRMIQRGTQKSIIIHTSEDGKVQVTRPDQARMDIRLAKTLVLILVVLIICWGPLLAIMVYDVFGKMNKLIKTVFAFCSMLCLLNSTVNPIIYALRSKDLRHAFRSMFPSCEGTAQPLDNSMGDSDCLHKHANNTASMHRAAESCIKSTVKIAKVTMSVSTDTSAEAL
T2 sequence (P47746 whole entry, looked up): as the sequence (P20272 whole entry) above, with E95D counted along it
T2 sequence (P47936 whole entry, looked up): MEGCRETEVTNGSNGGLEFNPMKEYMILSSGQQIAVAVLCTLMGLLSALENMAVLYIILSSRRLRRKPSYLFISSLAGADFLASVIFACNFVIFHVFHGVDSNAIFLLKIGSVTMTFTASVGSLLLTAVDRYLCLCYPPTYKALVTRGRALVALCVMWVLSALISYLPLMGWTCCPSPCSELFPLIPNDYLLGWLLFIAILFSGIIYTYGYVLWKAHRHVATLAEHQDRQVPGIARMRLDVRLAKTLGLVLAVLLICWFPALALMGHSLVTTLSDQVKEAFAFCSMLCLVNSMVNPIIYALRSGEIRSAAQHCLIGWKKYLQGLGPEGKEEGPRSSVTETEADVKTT
Chain of Cannabinoid receptor 2 (P34972 whole entry): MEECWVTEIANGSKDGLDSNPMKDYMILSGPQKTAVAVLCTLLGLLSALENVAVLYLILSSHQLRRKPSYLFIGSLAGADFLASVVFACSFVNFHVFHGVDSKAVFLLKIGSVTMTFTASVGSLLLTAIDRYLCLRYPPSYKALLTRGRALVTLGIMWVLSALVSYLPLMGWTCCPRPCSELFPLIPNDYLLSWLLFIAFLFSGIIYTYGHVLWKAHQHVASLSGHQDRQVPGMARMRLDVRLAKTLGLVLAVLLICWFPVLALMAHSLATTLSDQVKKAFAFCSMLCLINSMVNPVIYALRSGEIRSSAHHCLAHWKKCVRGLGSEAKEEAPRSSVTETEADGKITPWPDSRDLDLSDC

Row | Compound | pEC50 [1] | Emax [2] | Selectivity [3] | also measured
1 | Cc1c(C(=O)NCCCCO)nn(-c2ccc(Cl)cc2Cl)c1-c1ccc(Cl)cc1 | 3.52 | -79.5 |  | 
2 | CNNC(=O)c1nn(-c2ccc(Cl)cc2Cl)c(-c2ccc(Cl)cc2)c1C | 1.92 |  |  | 
3 | Cc1c(C(=O)NCCO)nn(-c2ccc(Cl)cc2Cl)c1-c1ccc(Cl)cc1 | 2.78 | -76.5 | 11 | 
4 | CCNNC(=O)c1nn(-c2ccc(Cl)cc2Cl)c(-c2ccc(Cl)cc2)c1C | 3.31 |  |  | 
5 | Cc1c(C(=O)N[C@@H](C)CO)nn(-c2ccc(Cl)cc2Cl)c1-c1ccc(Cl)cc1 | 3.53 | -83.8 | 50 | pKi [4]: 6.93; pKi [5]: 6.91; pKi [6]: 5.23
6 | Cc1c(C(=O)NCCCO)nn(-c2ccc(Cl)cc2Cl)c1-c1ccc(Cl)cc1 | 3.62 | -83.3 | 8 | 
7 | Cc1c(C(=O)NCC(C)C)nn(-c2ccc(Cl)cc2Cl)c1-c1ccc(Cl)cc1 | 5.12 | -11 | 61 | Kb [7]: 0.0212 µM
8 | Cc1c(C(=O)NC2CCCCC2)nn(-c2ccc(Cl)cc2Cl)c1-c1ccc(Cl)cc1 | 4.59 | -22.1 | 93 | 
9 | Cc1c(C(=O)NN2CCOCC2)nn(-c2ccc(Cl)cc2Cl)c1-c1ccc(Cl)cc1 | 4.41 | -76.3 | 105 | Kb [8]: 0.0125 µM
10 | Cc1c(C(=O)NC(C)C)nn(-c2ccc(Cl)cc2Cl)c1-c1ccc(Cl)cc1 | 4.80 | -46.4 | 59 | 
11 | CCNC(=O)c1nn(-c2ccc(Cl)cc2Cl)c(-c2ccc(Cl)cc2)c1C | 4.52 | -46.9 | 67 | 
12 | Cc1c(C(=O)NN)nn(-c2ccc(Cl)cc2Cl)c1-c1ccc(Cl)cc1 | 3.38 | -71.7 | 32 | 
13 | CCCCCCNC(=O)c1nn(-c2ccc(Cl)cc2Cl)c(-c2ccc(Cl)cc2)c1C | 4.53 | -13 | 378 | Kb [9]: 0.0154 µM
14 | CCCCCNC(=O)c1nn(-c2ccc(Cl)cc2Cl)c(-c2ccc(Cl)cc2)c1C | 5.28 | -7.4 |  | 
15 | CCCCNC(=O)c1nn(-c2ccc(Cl)cc2Cl)c(-c2ccc(Cl)cc2)c1C | 5.07 | -38.5 | 119 | 
16 | Cc1c(C(=O)NO)nn(-c2ccc(Cl)cc2Cl)c1-c1ccc(Cl)cc1 |  |  | 5 | 
17 | Cc1c(C(=O)N[C@H](C)CO)nn(-c2ccc(Cl)cc2Cl)c1-c1ccc(Cl)cc1 | 3.53 | -83 | 15 | pKi [4]: 6.93; pKi [5]: 7.00; pKi [6]: 5.75
18 | CCCNC(=O)c1nn(-c2ccc(Cl)cc2Cl)c(-c2ccc(Cl)cc2)c1C | 4.95 | -35.7 | 99 | 
